Screens (PubChem)
UPR CHOP act = activators of apoptotic CHOP UPR arm, primary screen, cell-based, CHO-CHOP luciferase reporter, luminescence, uHTS. UPR activation; percent of tunicamycin response over DMSO baseline. activation, % at 10 µM. hit rate 0.34% among 330,000;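 active = at 10 µM dose, activation of 40% or more, normalized to positive control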;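 also: 100% = tunicamycin at 10 µg/mL and 0% = DMSO alone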
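Assay system: CHO cells with stable CHOP pathway luciferase reporter; Buffer or medium: F12 plus 10% serum; Times: 16-18 h cell attachment, then 6 h compound exposure, 37 °C; Signal: luciferase luminescence; Read-out basis: percent activation relative to tunicamycin control; Control set: tunicamycin high control, DMSO low control.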
M18AAP inhibitor = PfM18AAP inhibitors, malaria aminopeptidase, primary screen, biochemical, QFRET, recombinant enzyme. hit rate 1.2% among 290,000. AID 1822, 2009. H-Glu-NHMec fluorogenic cleavage. inhibition, % at 7.35 µM. M18 aspartyl aminopeptidase (Plasmodium falciparum 3D7);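 active = inhibition above the campaign mean inhibition over all tested compounds plus 3 SD, cut at about 28% in these data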;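 also: 0% = plate median of test compound wells and 100% = 2 mM ZnCl2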
XBP1 UPR activ = activators of adaptive XBP1 UPR arm, primary screen, cell-based, CHO-XBP1 luciferase reporter, luminescence, uHTS; IRE1-XBP1 UPR activation; percent of tunicamycin response, DMSO as zero; AID 463104, 2010; activation, % at 20 µM; hit rate 0.33% among 330,000;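 active = versus positive control, 20 µM dose yields 30% or more activation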;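 also: 100% = tunicamycin at 10 µg/mL and 0% = DMSO only wells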
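Signal: luciferase luminescence; Assay system: CHO-XBP1 luciferase reporter cells; Amount: one thousand reporter cells per well; Dosing: 20 µM single concentration, DMSO 1%; Benchmarks: high control tunicamycin 10 µg/mL final, low control DMSO vehicle only; Schedule: 6 h compound exposure at 37 °C, 5% CO2; Evaluation: percent activation relative to tunicamycin reference.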
p97 inhibitor = inhibitors of human p97 ATPase, primary screen, biochemical; recombinant p97 ATPase, Kinase-Glo ATP luminescence, 3 h; inhibition, % at 8 µM; hit rate 0.42% among 220,000; in the data active = inhibition above about 15%;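 also: 0% = DMSO vehicle and 100% = wells lacking enzyme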
Target sequence (P55072 whole entry, looked up): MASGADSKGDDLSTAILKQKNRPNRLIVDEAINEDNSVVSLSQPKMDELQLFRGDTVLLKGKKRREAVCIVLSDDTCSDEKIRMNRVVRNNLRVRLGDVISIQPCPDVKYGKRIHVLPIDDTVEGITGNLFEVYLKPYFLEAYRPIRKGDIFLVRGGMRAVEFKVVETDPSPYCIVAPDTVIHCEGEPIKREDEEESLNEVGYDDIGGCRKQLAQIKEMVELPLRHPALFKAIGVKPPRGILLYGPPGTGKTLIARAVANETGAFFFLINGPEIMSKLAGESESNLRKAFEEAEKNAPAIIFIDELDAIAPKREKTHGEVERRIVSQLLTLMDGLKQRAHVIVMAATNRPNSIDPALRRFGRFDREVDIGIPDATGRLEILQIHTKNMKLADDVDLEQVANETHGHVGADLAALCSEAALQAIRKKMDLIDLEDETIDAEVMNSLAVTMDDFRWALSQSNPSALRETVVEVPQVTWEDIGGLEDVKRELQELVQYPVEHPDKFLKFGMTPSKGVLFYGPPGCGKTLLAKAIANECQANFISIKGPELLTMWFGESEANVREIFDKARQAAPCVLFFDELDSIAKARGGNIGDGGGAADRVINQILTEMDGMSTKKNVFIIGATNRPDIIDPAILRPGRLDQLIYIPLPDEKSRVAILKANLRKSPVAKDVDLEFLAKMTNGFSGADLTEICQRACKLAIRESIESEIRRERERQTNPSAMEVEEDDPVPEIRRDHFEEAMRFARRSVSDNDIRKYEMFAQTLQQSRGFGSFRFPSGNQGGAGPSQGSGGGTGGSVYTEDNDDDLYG
CHOP inh = inhibitors of CHOP promoter induction, primary screen, cell-based, unfolded protein response, luciferase reporter | AID 2732, 2010 | hit rate 3.8% among 220,000 | CHO-K1 CHOP-promoter luciferase, tunicamycin-induced, 15-18 h | inhibition, % at 10 µM;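 active = compounds that reduced the stress-induced luciferase reporter signal by more than about 70% of percent inhibition, limit read from the data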;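 also: 0% = tunicamycin plus vehicle and 100% = wells without tunicamycin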
HCV NS3 hel inh = inhibitors of HCV NS3 helicase, primary screen, biochemical, Cy5 molecular beacon fluorescence; Hepatitis C virus NS3 helicase; AID 1800, 2009; NS3 helicase DNA unwinding; hit rate 0.56% among 290,000; inhibition, % at 10.9 µM;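 active = inhibition above the mean of all tested compounds plus 3 SD, set per campaign, cut at about 35% in these data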;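 also: 0% = DMSO wells and 100% = thioflavine S control wells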
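Test system: hepatitis C virus NS3 helicase domain fragment enzyme. Also added: annealed dual-labelled DNA beacon duplex, ATP-started. Timing: 60 min unwinding reaction at 25 °C after ATP addition. Technique: Cy5 fluorescence. Measure: % inhibition of unwinding.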
NS3 helicase cf = HCV NS3 helicase inhibitors, retest, confirmation, biochemical, Cy5 molecular beacon fluorescence, triplicate; AID 1943, 2009; hit rate 31% among 1,600; shares compounds with HCV NS3 hel inh; NS3 helicase DNA unwinding; inhibition, % at 10.9 µM;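 active = inhibition above the mean of all tested compounds plus 3 SD, cutoff set per campaign, cut at about 36% in these data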
DNA FID counter = compounds displacing fluorescent DNA intercalator, artefact control for HCV NS3 helicase inhibitor project, biochemical, FID fluorescence, triplicate. shares compounds with HCV NS3 hel inh. DNA fluorescent intercalator displacement. inhibition, % at 7.9 µM. hit rate 4% among 1,600; in the data active = inhibition above about 37%;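 also: 0% = vehicle and 100% = reference compound; higher means more displacement of ethidium bromide from the DNA hairpin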
FID counter DR = compounds displacing fluorescent intercalator from DNA, dose response, counter-screen for HCV NS3 helicase inhibitor project, biochemical, fluorescence; IC50, µM; fluorescent intercalator displacement from DNA; shares compounds with HCV NS3 hel inh; 120 tested, under 10 active; call rule not given here
Numbers without * were called inactive; . = no result given. The list is not random: actives were taken first. Their share in the collection is about 4.5%.

SMILES | UPR CHOP act | M18AAP inhibitor | XBP1 UPR activ | p97 inhibitor | CHOP inh | HCV NS3 hel inh | NS3 helicase cf | DNA FID counter | others
COC(=O)c1sc(N2C(=O)C(O)=C(C(=O)c3ccc(C)o3)C2c2cc(OC)ccc2OC)nc1C (configuration not stated) | 2 | -5 | 1 | . | . | 54* | 93* | -20 | FID counter DR=>79
Cc1cc(C)cc(N(CCC#N)C(=O)COC(=O)C2CCN(S(=O)(=O)c3ccc(C)c(C)c3)CC2)c1 | 0 | . | -4 | . | . | . | . | .
O=C(COc1ccccc1/C=C1\SC(=O)NC1=O)Nc1ccccc1 | -1 | 10 | 1 | -2 | 4 | 26 | . | .
O=c1nc2s/c(=C\c3ccco3)c(=O)n2nc1Cc1ccc(F)cc1 | 2 | 22 | 3 | 6 | 29 | 47* | 9 | 5
O=C(Nc1nc2c(Cl)c(Cl)ccc2s1)C1CC1 | 2 | 8 | 7 | . | . | 41* | 2 | -12
O=S(=O)(Cc1ccco1)Cc1nc(-c2ccc(Cl)cc2)cs1 | 1 | 9 | -1 | 14 | 13 | 43* | -14 | -8
Cc1ccc(Nc2nc(-c3cccnc3)nc3ccccc23)cc1 | 2 | 4 | -1 | 6 | 8 | -2 | . | .
O=c1c2ccccc2sn1-c1ccc(S(=O)(=O)N2CCCCC2)cc1 | 6 | 12 | -3 | 3 | . | 5 | . | .
CN(C)c1ccc(NC(=O)Oc2ccccc2)cc1 | 8 | 13 | 2 | 4 | -32 | 44* | -5 | 0
CCOC(=O)Cn1c(=NC(=O)C2COc3ccccc3O2)sc2cc(S(N)(=O)=O)ccc21 (configuration not stated) | -1 | 2 | 0 | 0 | 23 | 56* | 7 | -26
O=C(Nc1ccccc1N1CCCC1)c1cccnc1 | 1 | -7 | 0 | -5 | -33 | -3 | . | .
Cc1cc(N2C(=O)C(O)=C(C(=O)c3ccc(C)o3)C2c2cccc(Oc3ccccc3)c2)no1 (configuration not stated) | -2 | 11 | -6 | . | . | 63* | 173* | -22 | FID counter DR=>79
O=C(O)c1ccccc1/C=N/NC(=O)c1cc(-c2ccco2)nc2ccccc12 | 0 | 11 | -2 | 4 | 2 | 42* | 68* | -21 | FID counter DR=>79
CSc1sccc1/C=N/O | 1 | 5 | 2 | -3 | -5 | 6 | . | .
CC(C)Cc1nnc(NC(=O)c2ccc3c(c2)OCCO3)s1 | 1 | . | -3 | . | . | . | . | .
Cc1cccc(NC(=O)CSc2nnc(-c3ccco3)c(-c3ccco3)n2)c1C | 2 | 14 | -1 | 7 | 8 | 52* | 77* | 23
O=C(OCc1cc(=O)n2c(n1)sc1ccccc12)c1ccc(O)cc1O | 4 | -4 | 1 | 0 | 28 | 36* | 30 | 1
CC(=O)c1sc(NC(=O)c2ccc(COc3ccccc3Cl)o2)nc1C | -2 | -2 | -1 | . | . | 42* | 21 | 15
Cc1ccc2c(c1)N=C(c1ccccc1)CC(C(Cl)Cl)=N2 | 8 | 8 | -3 | 1 | -23 | 3 | . | .
Cc1ccc2cc(CN(CCCN(C)C)C(=S)NCc3ccccc3)c(=O)[nH]c2c1C | -1 | 3 | -1 | 0 | 22 | -32 | . | .
COc1c(N2CCN(C(=S)NCc3ccccc3)C(C)C2)c(F)cc2c(=O)c(C(=O)O)cn(C3CC3)c12 (configuration not stated) | -2 | -4 | 2 | 8 | 65 | 40* | 42* | -21 | FID counter DR=>79
CCN(C(=O)c1ccc2c(Cl)c3c(nc2c1)CCC3)c1cccc(C)c1 | . | 1 | . | -1 | 48 | -11 | . | .
O=C(Cc1ccccc1)NCc1n[nH]c(=S)n1-c1ccccc1 | 0 | 18 | -1 | 2 | -1 | 5 | . | .
O=C(Nc1nnc(C2=COCCO2)o1)c1cccc(Br)c1 | -1 | 3 | -5 | . | . | 39* | -8 | 4
CCN(C(=O)COC(=O)CC1CCCCC1)c1c(N)n(Cc2ccccc2)c(=O)[nH]c1=O | 0 | . | -1 | . | . | . | . | .
SMILES | UPR CHOP act | M18AAP inhibitor | XBP1 UPR activ | p97 inhibitor | CHOP inh | HCV NS3 hel inh | NS3 helicase cf | DNA FID counter | others
CC1=NN(C(N)=S)C(=O)C1N=Nc1ccc(C)c(Br)c1 (configuration not stated) | 4 | 13 | -3 | . | . | 40* | -19 | 13
O=C1OC(c2cccs2)=N/C1=C\c1ccc(-c2ccccc2Cl)o1 | . | 10 | . | 1 | 4 | 71* | 48* | 1
Cc1c(C(=O)Nc2nnc(C3CC3)s2)oc2ccccc12 | 6 | . | 1 | . | . | . | . | .
Cc1ccc(-c2nc(C#N)c(NCC3CCCO3)o2)cc1 (configuration not stated) | 3 | -4 | 5 | 2 | 18 | -7 | . | .
Cc1nn(-c2ccccc2)c2c1C1(C(=O)N(C)c3ccccc31)C(C#N)=C(N)O2 (configuration not stated) | -3 | -1 | -2 | -2 | 1 | 42* | -21 | -27
COc1ccc(Cc2nnc(NC(=O)c3ccc(F)cc3)s2)cc1OC | -1 | -3 | -5 | . | . | 47* | -12 | -4
Cc1ccc(-c2csc(NC(=O)c3ccccc3Cl)c2C(=O)O)cc1 | 3 | -15 | 5 | . | . | 39* | 77* | 7
Cc1cccc(NCC(=O)N/N=C/c2ccc(Br)cc2)c1 | 1 | 10 | 3 | 6 | 68 | -13 | . | .
CCOC(=O)[C@H]1[C@H]2COc3ccc(Cl)cc3[C@@H]2N2C(=O)CN(Cc3ccc(Cl)cc3)C(=O)[C@@]12C | -1 | . | -1 | . | . | . | . | .
CCN1CCN(c2ncnc3sc4c(c23)CCC(C)C4)CC1 (configuration not stated) | -1 | 2 | -3 | . | . | -13 | . | .
CC[C@@]1(C(=O)OC)N[C@H](CN(C)C(=O)c2ccc(F)cc2)[C@@H]2C(=O)N(C)C(=O)[C@@H]21 | 1 | . | 0 | . | . | . | . | .
COc1ccc(N(CC(=O)NCCC2=CCCCC2)S(=O)(=O)c2c(C)[nH]c(=O)[nH]c2=O)cc1 | -1 | -8 | -4 | -11 | -12 | 37* | -20 | -32
